The text below walks through data of ChEMBL document CHEMBL1144191, “Synthesis and evaluation of a spiro-isobenzofuranone class of histamine H3 receptor inverse agonists” (Bioorg Med Chem Lett, 2008).

For data set [1], the target named is Histamine H3 receptor (Homo sapiens, UniProt Q9Y5N1). Put plainly: Inverse agonist activity at human cloned histamine H3 receptor assessed as inhibition of (R)-alpha-methylhistamine-induced [35S]GTPgammaS binding. The class given is functional. Put shortly: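 [35S]GTPγS binding assay in membranes isolated from cells transfected with cloned human H3 receptors.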
(In general: Binding of GTPγS marks nucleotide exchange on a G protein.)

Data set [2] has as its target Histamine H2 receptor (Homo sapiens, UniProt P25021). Put plainly: Inhibition of histamine H2 receptor.
For data set [3], the target named is Histamine H4 receptor (Homo sapiens, UniProt Q9H3N8). Kind of data set: Inhibition of histamine H4 receptor.
Data set [4] is described as follows: Metabolic stability in cryopreserved human hepatocytes assessed as hepatic clearance by serum incubation method. It is filed as ADME, cell-based, Liver, Hepatocyte. In short, it runs like this:
(§1)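 Hepatic clearance estimated by the serum incubation method in human and rat hepatocytes, expressed as mL/min/kg.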

Data set [5] in a line: Plasma concentration in Sprague-Dawley rat at 10 mg/kg, po after 2 hrs. Also noted: dose 10 mg/kg, route oral. It is filed as ADME, organism-based. Conditions: read-out: Drug uptake. Put shortly:
(§2)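 SD rats, n = 3 (mean), dosed orally at 10 mg/kg. Plasma, brain and cerebrospinal fluid levels measured at 2 h post-dose; brain expressed as nmol/g, plasma and CSF as µM.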

The nature of data set [6]: Tmax in Sprague-Dawley rat at 3 mg/kg, po. The class given is ADME, organism-based. Also noted: dose 3 mg/kg, route oral. As to conditions: in vivo. In short, it runs like this:
(§3)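 Sprague-Dawley rats, n = 3, mean values reported; dosed iv at 1 mg/kg or orally at 3 mg/kg. Parameters derived from the plasma profile: half-life, Vdss, plasma clearance (iv), Tmax, Cmax and oral bioavailability (po).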

Data set [7] is described as follows: Half life in Sprague-Dawley rat at 3 mg/kg, po. The class given is ADME, organism-based. Also noted: dose 3 mg/kg, route oral. As to conditions: in vivo. Put shortly:
as §3

Data set [8] in a line: Bioavailability in Sprague-Dawley rat at 3 mg/kg, po. The class given is ADME, organism-based. Conditions: in vivo. Put shortly: as §3
The nature of data set [9]: Volume of distribution at steady state in Sprague-Dawley rat at 1 mg/kg, iv. Also noted: dose 1 mg/kg, route intravenous. As to conditions: in vivo, read-out: Vdss. The class given is ADME, organism-based. In short, it runs like this:
as §3

Data set [10] can be described thus: Plasma clearance in Sprague-Dawley rat at 1 mg/kg, iv. The class given is ADME, organism-based. Also noted: dose 1 mg/kg, route intravenous. Put shortly: as §3
A short description of data set [11]: Cmax in Sprague-Dawley rat at 3 mg/kg, po. The class given is ADME, organism-based. The arrangement: dose 3 mg/kg, route oral. Conditions: in vivo. Put shortly:
as §3

Data set [12] has as its system Brain. Kind of data set: Drug concentration in Sprague-Dawley rat brain at 10 mg/kg, po after 2 hrs. The class given is ADME, organism-based. Also noted: dose 10 mg/kg, route oral. As to conditions: in vivo. Put shortly:
as §2

A short description of data set [13]: Drug concentration in Sprague-Dawley rat cerebrospinal fluid at 10 mg/kg, po after 2 hrs. The class given is ADME, organism-based. The arrangement: dose 10 mg/kg, route oral. Conditions: read-out: Drug uptake. In short, it runs like this: as §2
Data set [14] can be described thus: Half life in Sprague-Dawley rat at 1 mg/kg, iv. As to conditions: in vivo. The class given is ADME, organism-based. The arrangement: dose 1 mg/kg, route intravenous. In short, it runs like this: as §3
A short description of data set [15]: Metabolic stability in cryopreserved rat hepatocytes assessed as hepatic clearance by serum incubation method. The class given is ADME, cell-based, Liver, Hepatocyte. Put shortly: as §1
The target in data set [16] is Histamine H1 receptor (Homo sapiens, UniProt P35367). Put plainly: Inhibition of histamine H1 receptor.
Data set [17] can be described thus: Drug concentration in Sprague-Dawley rat cerebrospinal fluid at 1 mg/kg, iv after 10 mins. As to conditions: read-out: Drug uptake. The arrangement: dose 1 mg/kg, route intravenous. The class given is ADME, organism-based. Put shortly:
(§4)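 SD rats, n = 3 (mean), dosed iv at 1 mg/kg. Plasma, brain and CSF levels measured 10 min after dosing; brain expressed as nmol/g, plasma and CSF as µM.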

The subject of data set [18] is Brain. Put plainly: Drug concentration in Sprague-Dawley rat brain at 1 mg/kg, iv after 10 mins. The class given is ADME, organism-based. The arrangement: dose 1 mg/kg, route intravenous. As to conditions: in vivo. In short, it runs like this:
as §4

Data set [19] concerns the target Voltage-gated inwardly rectifying potassium channel KCNH2 (Homo sapiens, UniProt Q12809). Kind of data set: Displacement of [35S]N-[(4R)-1'-[(2R)-6-cyano-1,2,3,4-tetrahydro-2-naphthalenyl]-3,4-dihydro-4-hydroxyspiro[2H-1-benzopyran-2,4'-piperidin]-6-yl]methanesulfonamide from human ERG in HEK293 cells. The class given is cell-based. A general note: In a radioligand displacement assay an active substance lowers the binding of a labelled ligand.

Data set [20] can be described thus: Plasma concentration in Sprague-Dawley rat at 1 mg/kg, iv after 10 mins. It is filed as ADME, organism-based. Also noted: dose 1 mg/kg, route intravenous. As to conditions: read-out: Drug uptake. Put shortly:
as §4

Data set [21] has as its system LLC-PK1. Kind of data set: Ratio of permeability from basolateral to apical over apical to basolateral side of pig LLC-PK1 cells transfected with mouse MDR1a by P-gp transport assay. It is filed as ADME, cell-based, Sus scrofa. In short, it runs like this:
(§5)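 Transcellular transport measured across LLC-PK1 cell monolayers transfected with human MDR1 or mouse mdr1a. Ratio computed as (B-to-A)/(A-to-B) permeability; mean of n ≥ 3. Ratio above 3.0 taken to indicate a P-gp substrate.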

For data set [22], the system named is LLC-PK1. Put plainly: Ratio of permeability from basolateral to apical over apical to basolateral side of pig LLC-PK1 cells transfected with human MDR1 by P-gp transport assay. The class given is ADME, cell-based, Sus scrofa. Put shortly:
as §5

Histamine H3 receptor, sequence (Q9Y5N1 whole entry): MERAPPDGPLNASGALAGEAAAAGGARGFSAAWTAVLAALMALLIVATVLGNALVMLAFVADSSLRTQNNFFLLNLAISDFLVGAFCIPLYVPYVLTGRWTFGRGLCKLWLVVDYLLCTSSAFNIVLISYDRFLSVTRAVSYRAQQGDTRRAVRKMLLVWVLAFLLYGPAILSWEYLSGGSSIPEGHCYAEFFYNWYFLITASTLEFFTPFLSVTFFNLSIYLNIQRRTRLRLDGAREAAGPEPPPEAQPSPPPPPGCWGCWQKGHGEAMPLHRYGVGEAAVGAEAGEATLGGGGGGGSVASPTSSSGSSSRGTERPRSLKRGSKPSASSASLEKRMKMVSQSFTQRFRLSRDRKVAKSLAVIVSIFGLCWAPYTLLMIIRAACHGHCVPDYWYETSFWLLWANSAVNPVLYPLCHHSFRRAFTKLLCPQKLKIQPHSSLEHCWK
Histamine H4 receptor, sequence (Q9H3N8 whole entry): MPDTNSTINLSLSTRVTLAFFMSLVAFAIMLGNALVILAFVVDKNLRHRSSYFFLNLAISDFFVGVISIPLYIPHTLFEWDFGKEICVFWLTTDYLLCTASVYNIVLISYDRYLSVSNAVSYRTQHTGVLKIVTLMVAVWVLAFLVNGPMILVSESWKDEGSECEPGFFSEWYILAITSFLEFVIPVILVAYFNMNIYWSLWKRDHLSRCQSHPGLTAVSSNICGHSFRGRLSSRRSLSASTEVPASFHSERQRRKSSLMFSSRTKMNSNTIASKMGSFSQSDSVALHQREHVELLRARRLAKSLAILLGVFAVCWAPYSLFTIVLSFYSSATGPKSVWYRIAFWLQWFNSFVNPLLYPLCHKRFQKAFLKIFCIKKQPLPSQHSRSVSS
Histamine H1 receptor, sequence (P35367 whole entry): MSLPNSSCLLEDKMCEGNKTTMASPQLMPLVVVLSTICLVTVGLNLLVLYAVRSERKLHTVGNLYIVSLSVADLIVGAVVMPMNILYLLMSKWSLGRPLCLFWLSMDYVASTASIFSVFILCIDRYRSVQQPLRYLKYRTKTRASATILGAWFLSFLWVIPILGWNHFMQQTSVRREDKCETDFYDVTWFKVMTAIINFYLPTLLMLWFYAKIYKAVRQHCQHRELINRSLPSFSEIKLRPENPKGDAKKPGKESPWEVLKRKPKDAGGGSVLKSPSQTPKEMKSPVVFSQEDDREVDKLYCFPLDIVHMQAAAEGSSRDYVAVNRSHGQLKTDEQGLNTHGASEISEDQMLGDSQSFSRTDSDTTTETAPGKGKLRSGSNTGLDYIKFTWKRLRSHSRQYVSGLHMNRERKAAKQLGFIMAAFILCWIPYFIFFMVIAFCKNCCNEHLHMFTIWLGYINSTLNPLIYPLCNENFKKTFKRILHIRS
Histamine H2 receptor, sequence (P25021 whole entry): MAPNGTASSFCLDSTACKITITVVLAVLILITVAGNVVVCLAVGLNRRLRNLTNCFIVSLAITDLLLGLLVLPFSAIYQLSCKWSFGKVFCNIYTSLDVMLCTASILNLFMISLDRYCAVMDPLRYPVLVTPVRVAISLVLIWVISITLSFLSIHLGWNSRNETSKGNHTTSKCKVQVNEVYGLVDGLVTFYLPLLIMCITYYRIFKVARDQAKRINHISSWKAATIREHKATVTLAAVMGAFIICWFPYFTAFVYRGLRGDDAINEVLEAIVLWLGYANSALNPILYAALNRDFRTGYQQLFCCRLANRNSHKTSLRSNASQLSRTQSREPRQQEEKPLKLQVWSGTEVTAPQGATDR
Voltage-gated inwardly rectifying potassium channel KCNH2, sequence (Q12809 whole entry): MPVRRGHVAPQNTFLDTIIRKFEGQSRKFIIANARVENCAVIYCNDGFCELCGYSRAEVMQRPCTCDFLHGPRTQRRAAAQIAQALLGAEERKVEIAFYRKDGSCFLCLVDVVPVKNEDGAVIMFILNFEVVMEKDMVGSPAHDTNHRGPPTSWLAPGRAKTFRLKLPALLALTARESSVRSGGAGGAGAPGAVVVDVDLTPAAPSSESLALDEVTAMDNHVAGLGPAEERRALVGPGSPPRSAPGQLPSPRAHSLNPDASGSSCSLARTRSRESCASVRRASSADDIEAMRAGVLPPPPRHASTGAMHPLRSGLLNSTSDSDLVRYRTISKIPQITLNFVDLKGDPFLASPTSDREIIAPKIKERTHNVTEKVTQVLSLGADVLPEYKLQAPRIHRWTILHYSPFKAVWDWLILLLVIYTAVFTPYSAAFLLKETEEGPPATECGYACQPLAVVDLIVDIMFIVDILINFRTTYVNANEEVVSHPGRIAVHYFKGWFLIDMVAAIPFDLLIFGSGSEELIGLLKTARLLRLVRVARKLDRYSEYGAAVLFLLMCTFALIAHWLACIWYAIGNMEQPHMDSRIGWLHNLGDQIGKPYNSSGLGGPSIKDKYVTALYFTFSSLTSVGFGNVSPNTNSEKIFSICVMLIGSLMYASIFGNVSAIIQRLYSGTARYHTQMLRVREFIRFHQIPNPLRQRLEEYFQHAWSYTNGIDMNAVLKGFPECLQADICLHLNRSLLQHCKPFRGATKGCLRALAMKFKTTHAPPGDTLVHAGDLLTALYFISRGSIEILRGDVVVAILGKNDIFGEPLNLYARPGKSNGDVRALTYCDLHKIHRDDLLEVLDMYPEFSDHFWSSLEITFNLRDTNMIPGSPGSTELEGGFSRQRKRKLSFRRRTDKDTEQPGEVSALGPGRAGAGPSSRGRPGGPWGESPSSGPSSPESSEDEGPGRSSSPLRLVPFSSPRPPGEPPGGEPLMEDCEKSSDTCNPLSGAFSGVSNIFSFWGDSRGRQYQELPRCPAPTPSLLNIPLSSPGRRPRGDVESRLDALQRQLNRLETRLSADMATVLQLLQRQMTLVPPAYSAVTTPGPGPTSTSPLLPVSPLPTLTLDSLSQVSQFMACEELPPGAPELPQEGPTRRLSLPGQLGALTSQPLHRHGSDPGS

By IC50 is commonly meant the point on the concentration scale where inhibition reaches its midpoint. Turning to `CN(CCN1CCCCC1)C(=O)N1CCC(C(C)(C)C)CC1`, the IC50 in data set [1] was over 1000 nM.
Same read-out and setting: to `CN(CCN1CCCCC1)C(=O)N1CCC2(CC1)NC(=O)c1ccccc12` belongs 53 nM.
In the case of `CN(CCN1CCCCC1)C(=O)N1CCN(c2ccc(Cl)cc2)CC1`, the IC50 in data set [1] is 160 nM.
Still for that read-out and setting: for `CN(CCN1CCCCC1)C(=O)N1CCC(c2ccc3ccccc3c2)CC1` the value was 110 nM.
Same read-out and setting: for `CN(CCN1CCCCC1)C(=O)N1CCC(c2ccccc2)CC1` the value was 893 nM.
For the compound `CN(CCN1CCCCC1)C(=O)N1CCC2(CC1)NC(=O)c1ccccc1N2`, in data set [1], the IC50 was determined as 560 nM.
In the case of `CN(CCN1CCCCC1)C(=O)N1CCC2(CC1)OC(=O)Nc1ccccc12`, the half-maximal inhibitory concentration (IC50) in [1] is over 1000 nM.
What is called Tmax is the time at which the peak concentration occurs. One may read the half-life as how long it takes for the measured level to halve. Lower therefore signals rapid decline. A word on the bioavailability: it is the share of a dose that reaches the circulation, judged against a reference dose that is usually intravenous. A word on the clearance: it is the volume of plasma or blood freed of the substance per unit of time. Lower therefore signals inefficient removal. The term Cmax denotes the maximum level reached in the sampled fluid or tissue. Consider `COc1ccc2c(c1)C(=O)O[C@]21CC[C@H](C(=O)N(C)CCN2CCCCC2)CC1`, for which the half-inhibitory concentration (IC50) in data set [2] was over 10000 nM; in data set [3], over 10000 nM; in data set [1] it was 0.54 nM; in [16], over 10000 nM. Moreover, the CLhep predicted in data set [4] was 18 mL/min/kg; in [15] it was 54 mL/min/kg. The concentration at 2 h is 270 nM in data set [5] and 58 nM in data set [13]. Also, the time of peak concentration (Tmax) in data set [6] stood at 0.3 h. Further, the half-life in data set [7] and in [14] was 1.4 h throughout. Also, in [8], the bioavailability is 7%. Besides, the Vd in [9] is 7.2 L/kg. In addition, the clearance in data set [10] stood at 74 mL/min/kg. In addition, the peak level in data set [11] (Cmax) was 60 nM. This compound also showed a Drug uptake in [12] of 0.48 nmol/g.
Regarding `CN(CCN1CCCCC1)C(=O)N1CCC2(CC1)OC(=O)c1ccccc12`, the half-inhibitory concentration (IC50) in data set [1] is 21 nM.
With `CN(CCN1CCCCC1)C(=O)N1CCC(C(=O)c2ccccc2)CC1`, in data set [1], the half-inhibitory concentration (IC50) worked out at 237 nM.
On the same count and under the same terms, to `COc1cccc2c1[C@]1(CC[C@@H](C(=O)N(C)CCN3CCCCC3)CC1)OC2=O` belongs 3.6 nM; to `CN(CCN1CCCCC1)C(=O)N1CCN(c2ccccc2Cl)CC1`, over 1000 nM; to `CN(CCN1CCCCC1)C(=O)N1CCC(Cc2ccccc2)CC1`, 393 nM.
Same read-out and setting: for `COc1ccc2c(c1)[C@]1(CC[C@@H](C(=O)N(C)CCN3CCCCC3)CC1)OC2=O` the value was 18 nM.
The same measure, in the same setting: to `CN(CCN1CCCCC1)C(=O)N1CCC(c2ccccc2)(c2ccccc2)CC1` belongs 98 nM; to `CN(CCN1CCCCC1)C(=O)N1CCC(C#N)(c2ccccc2)CC1`, 267 nM.
On to `CN(CCN1CCCCC1)C(=O)N1CCc2ccccc2C1`, for which the IC50 in [1] came to 680 nM.
On the same count and under the same terms, to `CN(CCN1CCCCC1)C(=O)N1CCC2(CC1)CC(=O)c1ccccc1O2` belongs 68 nM; to `CN(CCN1CCCCC1)C(=O)N1CCC2(CC1)c1ccccc1C(=O)N2C`, 45 nM.
Regarding `CN(CCN1CCCCC1)C(=O)N1CCC2(CC1)Cc1ccccc1C(=O)O2`, the concentration for half-maximal inhibition (IC50) in data set [1] came out at 380 nM.
Turning to `CN(CCN1CCCCC1)C(=O)N1CCN(c2cccc(Cl)c2)CC1`, the IC50 in data set [1] amounted to 297 nM.
On the same count and under the same terms, to `CN(CCN1CCCCC1)C(=O)N1CCC2(CC1)OCc1ccccc12` belongs 387 nM; to `CN(CCN1CCCCC1)C(=O)N1CCC2(CC1)CC(=O)c1ccccc12`, 43 nM; to `CN(CCN1CCCCC1)C(=O)N1CCN(c2ccccc2)CC1`, 506 nM.
`CN(CCN1CCCCC1)C(=O)N1CCC2(CC1)NC(=O)Cc1ccccc12`: in data set [1], the concentration for half-maximal inhibition (IC50) is 783 nM.
On the same count and under the same terms, for `CN(CCN1CCCCC1)C(=O)N1CCC(c2cccc3ccccc23)CC1` the value was 343 nM.
For `CN(CCN1CCCCC1)C(=O)[C@H]1CC[C@@]2(CC1)OC(=O)c1ccccc12`, the concentration for half-maximal inhibition (IC50) in data set [2] was over 10000 nM; in [3], over 10000 nM; in data set [1] it was 0.72 nM; in [19], over 10000 nM; in data set [16], over 10000 nM. Also, the values for the CLhep predicted in [4] and in [15] were 18 mL/min/kg and 59 mL/min/kg, respectively. In addition, the concentration at 10 min in data set [17] turned out to be 370 nM; in data set [20], 1500 nM. In [10], this compound had a clearance of 97 mL/min/kg. The Drug uptake in data set [18] is on record as 2.4 nmol/g. Besides, the Ratio stood at 2 in [21] and 1.2 in data set [22].
As to `CN(CCN1CCCCC1)C(=O)N1CCC2(CC1)Cc1ccccc1C2`, the IC50 in data set [1] came out at 530 nM.
The same measure, in the same setting: for `CN(CCN1CCCCC1)C(=O)N1CCC(O)(c2ccccc2)CC1` the value was over 1000 nM.
